Data on 16 molecules can be found in ChEMBL document CHEMBL1132963, “Structure-based design of potent, amidine-derived inhibitors of factor Xa: evaluation of selectivity, anticoagulant activity, and antithrombotic activity” (2000).

Structures are written as SMILES.

The target in experiment [1] is Coagulation factor X (Homo sapiens) (UniProt P00742). Briefly: Apparent association constant against human Coagulation factor X. In a few lines:
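Human fXa at 3.2 nM final in Tris/NaCl buffer pH 7.4 with HSA; inhibitor added from MeOH in triplicate at four to eight concentrations, then chromogenic substrate (0.3 mM stock) to start hydrolysis, read at 405 nm. Free and bound enzyme taken from on-plate standard curves; apparent Kass = [Eb]/[Ef][Io − Ib] from concentrations giving 20–80% inhibition. At least 3 separate experiments averaged.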

Experiment [2] in a line: Selectivity as the ratio of Kass value towards fXa to that of trypsin. In a few lines:
(§1)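 Ratio of fXa Kass to Kass for the second protease. Each Kass is an apparent association constant from chromogenic substrate hydrolysis kinetics at 405 nm, run at one substrate concentration per protease, in triplicate at four to eight inhibitor concentrations. Each value is the mean of at least 3 separate experiments.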

A short description of experiment [3]: Selectivity as the ratio of Kass value towards fXa to that of UK. In a few lines: as §1
Experiment [4] deals with Vitamin K-dependent protein C (Homo sapiens) (UniProt P04070). Briefly: Tested for inhibition of activated protein C. The gist of the method:
(§2)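 Apparent association constant from inhibition of chromogenic substrate hydrolysis read at 405 nm, using a single substrate concentration suited to each protease. Inhibitor dilutions done in triplicate at four to eight concentrations; Kass computed from free and bound enzyme at 20–80% inhibition. Mean of at least 3 separate experiments.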

The species named for another experiment is Homo sapiens. Briefly: Compound required to double the time to clot formation in reconstituted human plasma, using the prothromboplastin time (PT). In kind it is functional. The gist of the method: (§3)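 Reconstituted human plasma; clotting by activated partial thromboplastin time or prothrombin time. Value is the inhibitor concentration that doubles clotting time.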

For experiment [5], the target named is Tissue-type plasminogen activator (Homo sapiens) (UniProt P00750). In words: Tested for inhibition of Tissue type plasminogen activator. The gist of the method:
as §2

Experiment [6] in a line: Compound required to double the time to clot formation in reconstituted human plasma, using activated partial thromboplastin time (APTT). In kind it is functional. In a few lines:
as §3

Experiment [7] deals with Plasminogen and coagulation factor X (Homo sapiens). In words: Selectivity as the ratio of Kass value towards fXa to that of plasmin.
A further experiment addresses T1, Trypsin II (Bos taurus) (UniProt Q29463).
T1 sequence (whole entry): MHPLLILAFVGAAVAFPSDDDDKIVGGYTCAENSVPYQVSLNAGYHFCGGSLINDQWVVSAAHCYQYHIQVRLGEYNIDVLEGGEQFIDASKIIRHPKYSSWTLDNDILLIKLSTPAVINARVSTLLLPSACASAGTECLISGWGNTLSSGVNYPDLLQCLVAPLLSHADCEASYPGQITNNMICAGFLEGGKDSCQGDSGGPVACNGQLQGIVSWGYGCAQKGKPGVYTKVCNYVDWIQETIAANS
In words: Tested for inhibition of trypsin. In a few lines:
as §2

The target in experiment [8] is Plasminogen (Homo sapiens) (UniProt P00747). Briefly: Tested for inhibition of plasmin.
The target of experiment [9] is Urokinase-type plasminogen activator (Homo sapiens) (UniProt P00749). Briefly: Tested for inhibition of Urokinase-type plasminogen activator. The gist of the method:
as §2

Experiment [10] concerns the target Coagulation factor X (Homo sapiens) (UniProt P00742). In words: Selectivity as the ratio of Kass value towards fXa to that of aPC. The gist of the method: as §1
Experiment [11] can be described thus: Selectivity as the ratio of Kass value towards fXa to that of tissue plasminogen activator. The gist of the method:
as §1

Experiment [12] deals with Prothrombin (Homo sapiens) (UniProt P00734). Briefly: Tested for inhibition of thrombin. The gist of the method:
as §2

The target in experiment [13] is Thrombin and coagulation factor X (Homo sapiens) (UniProt P00734+P00742). In words: Selectivity as the ratio of Kass value towards fXa to that of thrombin. In kind it is protein assay. The gist of the method: as §1
Thrombin and coagulation factor X (Homo sapiens), sequence (P00742 whole entry, looked up, other chains not shown): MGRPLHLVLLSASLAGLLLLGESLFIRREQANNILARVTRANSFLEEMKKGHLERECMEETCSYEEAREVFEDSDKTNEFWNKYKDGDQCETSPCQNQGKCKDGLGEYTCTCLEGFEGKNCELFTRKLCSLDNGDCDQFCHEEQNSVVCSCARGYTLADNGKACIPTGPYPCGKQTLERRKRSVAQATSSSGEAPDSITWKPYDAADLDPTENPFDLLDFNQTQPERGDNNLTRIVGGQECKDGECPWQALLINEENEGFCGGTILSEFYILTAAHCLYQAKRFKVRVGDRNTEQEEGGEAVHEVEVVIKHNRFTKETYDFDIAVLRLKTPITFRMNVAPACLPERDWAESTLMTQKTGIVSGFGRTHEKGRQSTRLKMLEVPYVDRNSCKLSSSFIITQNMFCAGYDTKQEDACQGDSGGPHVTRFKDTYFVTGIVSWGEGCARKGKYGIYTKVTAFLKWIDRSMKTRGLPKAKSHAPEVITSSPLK

Plasminogen (Homo sapiens), sequence (P00747 whole entry, looked up): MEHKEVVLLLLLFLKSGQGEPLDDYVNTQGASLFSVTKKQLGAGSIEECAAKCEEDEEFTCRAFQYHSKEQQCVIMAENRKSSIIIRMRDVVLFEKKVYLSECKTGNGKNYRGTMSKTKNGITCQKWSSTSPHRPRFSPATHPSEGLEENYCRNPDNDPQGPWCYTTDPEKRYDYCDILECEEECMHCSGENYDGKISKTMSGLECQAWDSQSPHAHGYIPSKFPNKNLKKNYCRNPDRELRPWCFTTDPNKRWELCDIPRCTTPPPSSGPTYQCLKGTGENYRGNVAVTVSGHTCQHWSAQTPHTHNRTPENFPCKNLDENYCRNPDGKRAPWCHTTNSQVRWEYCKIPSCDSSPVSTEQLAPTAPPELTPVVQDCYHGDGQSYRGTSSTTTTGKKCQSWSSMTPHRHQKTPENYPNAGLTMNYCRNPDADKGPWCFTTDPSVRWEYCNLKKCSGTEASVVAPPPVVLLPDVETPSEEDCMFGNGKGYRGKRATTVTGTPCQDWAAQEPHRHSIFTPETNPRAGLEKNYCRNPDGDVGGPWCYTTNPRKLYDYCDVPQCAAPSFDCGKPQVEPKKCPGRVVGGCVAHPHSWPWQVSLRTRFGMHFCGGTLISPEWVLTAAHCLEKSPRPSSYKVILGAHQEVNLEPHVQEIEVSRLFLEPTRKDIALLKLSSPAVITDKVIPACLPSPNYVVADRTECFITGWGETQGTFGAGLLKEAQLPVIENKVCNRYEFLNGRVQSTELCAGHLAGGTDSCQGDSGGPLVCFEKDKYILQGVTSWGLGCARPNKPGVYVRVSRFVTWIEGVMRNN
Coagulation factor X (Homo sapiens), sequence (P00742 41-179 limits assumed): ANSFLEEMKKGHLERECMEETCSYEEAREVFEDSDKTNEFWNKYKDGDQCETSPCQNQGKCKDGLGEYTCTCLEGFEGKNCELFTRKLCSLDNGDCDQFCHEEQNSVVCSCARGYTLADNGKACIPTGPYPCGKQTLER
Coagulation factor X (Homo sapiens), sequence (P00742 235-488 limits assumed): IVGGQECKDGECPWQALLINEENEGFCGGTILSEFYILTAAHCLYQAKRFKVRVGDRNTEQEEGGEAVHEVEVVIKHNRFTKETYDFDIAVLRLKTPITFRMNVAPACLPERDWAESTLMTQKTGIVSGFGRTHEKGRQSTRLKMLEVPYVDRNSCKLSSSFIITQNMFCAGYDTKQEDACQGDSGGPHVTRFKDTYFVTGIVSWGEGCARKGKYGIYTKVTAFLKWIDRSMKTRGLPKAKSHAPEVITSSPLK
Tissue-type plasminogen activator (Homo sapiens), sequence (P00750 36-562 limits assumed): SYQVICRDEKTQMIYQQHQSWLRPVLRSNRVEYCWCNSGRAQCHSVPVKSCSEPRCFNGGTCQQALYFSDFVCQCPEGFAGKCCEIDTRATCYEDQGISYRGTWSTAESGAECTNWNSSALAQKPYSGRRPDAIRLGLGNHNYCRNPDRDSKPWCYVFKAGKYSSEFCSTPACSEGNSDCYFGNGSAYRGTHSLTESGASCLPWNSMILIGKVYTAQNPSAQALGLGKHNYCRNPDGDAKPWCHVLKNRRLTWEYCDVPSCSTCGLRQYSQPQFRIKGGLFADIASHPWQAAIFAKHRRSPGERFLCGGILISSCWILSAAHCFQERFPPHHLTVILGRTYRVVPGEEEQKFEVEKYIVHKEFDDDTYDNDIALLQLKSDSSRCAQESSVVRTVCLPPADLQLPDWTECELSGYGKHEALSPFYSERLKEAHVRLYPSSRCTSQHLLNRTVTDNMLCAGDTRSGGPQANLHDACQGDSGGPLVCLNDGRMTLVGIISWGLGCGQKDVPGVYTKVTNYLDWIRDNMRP
Vitamin K-dependent protein C (Homo sapiens), sequence (P04070 43-197 limits assumed): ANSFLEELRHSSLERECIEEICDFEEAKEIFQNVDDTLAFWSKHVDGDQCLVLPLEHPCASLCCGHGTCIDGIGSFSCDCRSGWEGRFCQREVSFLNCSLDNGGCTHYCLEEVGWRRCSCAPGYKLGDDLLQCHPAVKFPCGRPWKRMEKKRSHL
Vitamin K-dependent protein C (Homo sapiens), sequence (P04070 212-461 limits assumed): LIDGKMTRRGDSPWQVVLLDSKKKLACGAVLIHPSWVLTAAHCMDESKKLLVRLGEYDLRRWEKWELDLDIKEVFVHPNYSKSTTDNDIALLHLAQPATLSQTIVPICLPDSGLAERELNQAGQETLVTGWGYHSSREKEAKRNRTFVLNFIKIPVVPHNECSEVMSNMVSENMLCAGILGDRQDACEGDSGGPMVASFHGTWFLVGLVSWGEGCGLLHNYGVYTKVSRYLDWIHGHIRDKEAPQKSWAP

In the case of `COc1ccc(C(=O)Nc2ccccc2NC(=O)c2ccc(C(=N)N)cc2)cc1`, the K ass in [1] is 5.7e+06 l M-1.
Still for that read-out and setting: under `CCOc1ccc(C(=O)Nc2ccccc2NC(=O)c2cccc(C(=N)N)c2)cc1` stands 2.9e+07 l M-1.
For `CC(C)(C)c1ccc(C(=O)Nc2cc(C(=O)O)ccc2NC(=O)c2cccc(C(=N)N)c2)cc1`, the Ratio came out at 390 in experiment [2]; 470000 in experiment [3]; 6400 in [7]; 36000 in experiment [10]; 120000 in [11]; 720 in [13]. The K ass is 13000 l M-1 in [4]; 4000 l M-1 in experiment [5]; 1.2e+07 l M-1 on Trypsin II (Bos taurus); 73000 l M-1 in experiment [8]; 1000 l M-1 in [9]; 650000 l M-1 in [12]. The Activity amounted to 0.83 µM in the experiment filed under Homo sapiens and 0.72 µM in experiment [6].
For `CC(C)(C)c1ccc(C(=O)Nc2ccccc2NC(=O)c2cccc(C(=N)N)c2)cc1`, the Ratio in experiment [2] is 740; in [3] it was greater than 250000; in experiment [7], 42000; in experiment [10], 13000; in experiment [11], 23000; in experiment [13] it was 83. For the same molecule, the K ass in experiment [4] is 2000 l M-1; in experiment [1], 2.5e+08 l M-1; in experiment [5], 11000 l M-1; on Trypsin II (Bos taurus), 340000 l M-1; in [8] it was 6000 l M-1; in experiment [12], 3e+06 l M-1. In addition, the Activity was 0.96 µM in the experiment listed under Homo sapiens and 0.67 µM in experiment [6].
For `CC(C)(C)c1ccc(C(=O)Nc2ccsc2C(=O)Nc2cccc(C(=N)N)c2)cc1`, in experiment [1], the K ass was 1.2e+07 l M-1.
Same read-out and setting: in the case of `COc1ccc(C(=O)Nc2ccc(C(=N)N)cc2NC(=O)c2ccc(OC)cc2)cc1` it was 270000 l M-1.
The same measure, in the same setting: in the case of `COc1ccc(C(=O)Nc2ccccc2NC(=O)C2CCCN(C(=N)N)C2)cc1` (stereo not drawn) it was 1e+06 l M-1.
As to `CC(C)c1ccc(C(=O)Nc2cc(OCC(=O)O)ccc2NC(=O)c2cccc(C(=N)N)c2)cc1`, the Ratio worked out at 140 in [2]; 340000 in experiment [3]; 8700 in [7]; 24000 in experiment [10]; 49000 in [11]; 430 in experiment [13]. The K ass in experiment [4] is 14000 l M-1; in [1] it was 3.4e+08 l M-1; in experiment [5], 7000 l M-1; on Trypsin II (Bos taurus), 2.5e+06 l M-1; in experiment [8] it was 39000 l M-1; in [9] it was 1000 l M-1. Also, the K ass in experiment [12] was 800000 l M-1.
Turning to `CC(C)(C)c1ccc(C(=O)Nc2ccccc2NC(=O)C2CCCN(C(=N)N)C2)cc1` (stereo not drawn), the K ass in experiment [1] is 1.2e+07 l M-1.
Regarding `COc1ccc(C(=O)Nc2ccccc2NC(=O)c2cccc(C(=N)N)c2)cc1`, the Ratio in experiment [2] came to 25; in experiment [3], 15000; in [7], 750; in experiment [10], 1000; in experiment [11] it was 750; in experiment [13], 56. Further, the K ass in [4] was 15000 l M-1; in [1] it was 1.4e+07 l M-1; in [5], 20000 l M-1; at Trypsin II (Bos taurus), 600000 l M-1; in experiment [8], 20000 l M-1; in experiment [9], 1000 l M-1. Also, the K ass in [12] is 270000 l M-1. Also, the figures for the Activity (in the experiment listed under Homo sapiens; in experiment [6]) were 1.5 µM and 2 µM, respectively.
For the molecule `CC(C)c1ccc(C(=O)Nc2ccccc2NC(=O)c2cccc(C(=N)N)c2)cc1`, the K ass in experiment [1] is 1.8e+08 l M-1.
The same measure, in the same setting: under `CCOC(=O)COc1ccc(NC(=O)c2cccc(C(=N)N)c2)c(NC(=O)c2ccc(C(C)C)cc2)c1` stands 1.6e+08 l M-1.
Still for that read-out and setting: under `COc1ccc(NC(=O)c2ccccc2NC(=O)c2cccc(C(=N)N)c2)cc1` stands 1.7e+06 l M-1.
Same read-out and setting: under `CC(C)c1ccc(C(=O)Nc2cc(O)ccc2NC(=O)c2cccc(C(=N)N)c2)cc1` stands 2.3e+08 l M-1; under `CC(C)(C)c1ccc(C(=O)Nc2ccccc2C(=O)Nc2cccc(C(=N)N)c2)cc1`, 3.5e+06 l M-1; under `CC(C)(C)c1ccc(C(=O)Nc2ccc(C(=O)O)cc2NC(=O)c2cccc(C(=N)N)c2)cc1`, 5.4e+07 l M-1.
